Reference: PMC2909360 (Molecular microbiology, 2010)
Like-named read-outs stand apart in the source and are kept apart here.

T1: purified human cathepsin H (Homo sapiens, UniProt P09668)
T1 sequence (P09668 98-335): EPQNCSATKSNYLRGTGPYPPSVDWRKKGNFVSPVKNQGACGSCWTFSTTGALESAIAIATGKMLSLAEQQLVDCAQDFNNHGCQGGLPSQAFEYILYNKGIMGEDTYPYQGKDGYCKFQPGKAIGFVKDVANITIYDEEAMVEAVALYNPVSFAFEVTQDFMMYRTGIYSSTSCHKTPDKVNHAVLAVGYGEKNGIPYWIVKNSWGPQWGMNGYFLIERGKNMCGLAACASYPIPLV

B1: sialoL: salivary cystatin (cysteine protease inhibitor) from the tick Ixodes scapularis, recombinant from E. coli (protein)
chain: TGVFGGYSERANHQANPEFLNLAHYATSTWSAQQPGKTHFDTVAEVVKVETQVVAGTNYRLTLKVAESTCELTSTYNKDTCLPKADAAHRTCTTVVFENLQGDKSVSPFECEAA
B2: sialoL2: salivary cystatin (cysteine protease inhibitor) from the tick Ixodes scapularis, recombinant from E. coli (protein)
chain: MELALRGGYRERSNQDDPEYLELAHYATSTWSAQQPGKTHFDTVVEVLKVETQTVAGTNYRLTLKVAESTCELTSTYNKDTCQANANAAQRTCTTVIYRNLQGEKSISSFECAAA

How the values were obtained:
[1] = biological target: T1, purified human cathepsin H; assay: Inhibition of cathepsin H, fluorogenic substrate assay; format: biochemical
[2] = biological target: purified bovine cathepsin B (Bos taurus, UniProt P07688); assay: Inhibition of cathepsin B, fluorogenic substrate assay; format: biochemical
Summary of the method: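 Pre-incubated 10 min at room temperature with increasing inhibitor concentrations, then Z-Leu-Arg-AMC added (0.25 mM final) at 30°C. Linear hydrolysis rate read for 20 min (ex 365/em 450 nm). Triplicates, mean ± SEM. IC50 from activity loss.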

Molecule | inhibition of cathepsin H (in words) [1] | inhibition of cathepsin B (in words) [2] | inhibition of cathepsin H (in words) ([1]; listed as sialostatin L2)
B1 | no inhibition | no inhibition | –
B2 | – | no inhibition | no detectable inhibition
